Assay results gathered from unrelated publications.
Each line is one published result; the experiments were not run side by side.
Target: Mitogen-activated protein kinase kinase kinase 8 (MAP3K8, Homo sapiens, UniProt P41279)

SMILES | read-out | mode | technique | concentration | measurement | result
CC(C)(C)c1nc(-c2cccc(NS(=O)(=O)c3c(F)cccc3F)c2F)c(-c2ccnc(N)n2)s1 | enzyme activity | inhibitor | radiometric | 1 µM | remaining activity | 85%
COc1cc2ncnc(Nc3ccc(Oc4ccccc4)cc3C)c2cc1OC | enzyme activity | inhibitor |  | 1 µM | inhibition | 33%
CS(=O)(=O)Nc1cccc(-c2csc(NC(=O)CSc3nc4nccnc4c(=O)n3CCc3ccccc3)n2)c1 | enzyme activity | inhibitor |  | 10 µM | inhibition | 4%
CC(C)(C)c1nc2c(s1)c1nc(N)ncc1c1ccc(NS(=O)(=O)c3c(F)cccc3F)c(F)c12 | enzyme activity | inhibitor | radiometric | 1 µM | remaining activity | 93%
O=C(Nc1cnn(-c2csc(C(=O)NC3COC3)c2)c1)Nc1ccccc1Cl | enzyme activity | inhibitor |  | 5 µM | remaining activity | 92.7%
O=C(CSc1nc2nccnc2c(=O)n1CCc1ccccc1)Nc1nccs1 | enzyme activity | inhibitor |  | 10 µM | inhibition | 5%
N#CCCc1ccc2c(c1)-c1[nH]c3ccc([N+](=O)[O-])cc3c1CC(=O)N2 | cell-free assay |  |  | 0.5 µM | remaining signal | 87.5%
COc1cc2ncnc(Nc3ccc(Oc4ccccc4)c(C)c3C)c2cc1OC | enzyme activity | inhibitor |  | 1 µM | inhibition | -8%
CCOc1cc(-c2nncn2C)ccc1Nc1ncc2cc(C)nc(NCC(C)(C)C)c2n1 | enzyme activity | inhibitor | FRET | 1 µM | inhibition | < 15%
O=C1NC(=O)c2cc(Nc3ccc(F)cc3)c(Nc3ccc(F)cc3)cc21 | cell-free assay |  |  | 0.5 µM | remaining signal | 96.3%
Cc1sc(C(=O)NC2COC2)cc1-n1cc(NC(=O)Nc2c(F)cccc2Cl)cn1 | enzyme activity | inhibitor |  | 10 µM | remaining activity | 105%
CC(C)(O)[C@H]1CC[C@H](Nc2ccc3ncc(-c4cccc(C(F)(F)F)c4)n3n2)CC1 | enzyme activity | inhibitor |  | 1 µM | remaining activity | 107%
CCCS(=O)(=O)Nc1ccc(F)c(C(=O)c2c[nH]c3ncc(-c4ccc(Cl)cc4)cc23)c1F | enzyme activity | inhibitor |  | 1 µM | inhibition | < 10%
CC/C(=N\NC(=O)NCc1cccc(O)c1)c1ccc(O)c(C)c1O | enzyme activity | inhibitor |  | 0.1 µM | inhibition | -1.8%
